Reference: ChEMBL document CHEMBL3124872, “Discovery and early development of TMC647055, a non-nucleoside inhibitor of the hepatitis C virus NS5B polymerase” (J Med Chem, 2014)
pEC50, pKd: −log10 of the molar value. The source made the active and inactive calls. The calls are words filed in the database; no cut-off is given here.

Assays:
Hepatitis C virus [1] = test: Antiviral activity against Hepatitis C virus harboring […] L31V mutant infected in human HuH7 by luciferase reporter gene assay; format: functional, organism-based; conditions: Hepacivirus hominis; Huh-7
Homo sapiens [2] = test: Toxicity in HCV genotype 1-infected patient assessed as effect on ECG profile at 500 to 1000 mg, po bid for 5 days followed by morning dose on day 6; format: organism-based; conditions: in vivo, 120 h
Outline: (§1)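 HCV genotype 1-infected patients given oral b.i.d. doses of 500 or 1000 mg for 5 days plus a morning dose on day 6, in hydroxypropyl-β-cyclodextrin vehicle; adverse events with grading, laboratory parameters, vital signs, food consumption, appetite and ECG monitored.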

Hepatitis C virus [3] = test: Antiviral activity against Hepatitis C virus harboring NS5B M423T mutant infected in human HuH7 by luciferase reporter gene assay; format: functional, organism-based; conditions: Hepacivirus hominis; Huh-7
Hepatitis C virus [4] = test: Antiviral activity against Hepatitis C virus genotype 3a infected in human HuH7 by transient replicon assay; format: functional, organism-based, Hepacivirus hominis; conditions: Huh-7
Outline: (§2)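 Transient replicon assay using chimeric replicons whose NS5B region is derived from patient isolates of the stated genotype.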

Hepatitis C virus [5] = test: Antiviral activity against Hepatitis C virus genotype 1b harboring NS5B NNI-1 site V494A mutant infected in human HuH7 by luciferase reporter gene assay relative to wild-type HCV genotype 1b; format: functional, Hepacivirus hominis, Huh-7
Hepatitis C virus [6] = test: Antiviral activity against Hepatitis C virus genotype 1b infected in human HuH7 cells after 72 hrs by luciferase reporter gene assay in presence of 40% human plasma relative to control; format: functional, Hepacivirus hominis, Huh-7
Hepatitis C virus [7] = test: Antiviral activity against Hepatitis C virus genotype 2a infected in human HuH7 by transient replicon assay; format: functional, organism-based, Hepacivirus hominis; conditions: Huh-7; outline: as §2
Hepatitis C virus [8] = test: Antiviral activity against wild-type Hepatitis C virus Con 1b infected in human HuH7 by transient replicon assay; format: functional, organism-based, Hepacivirus hominis; conditions: isolate Con1, Huh-7
Hepatitis C virus [9] = test: Antiviral activity against Hepatitis C virus genotype 1b infected in human HuH7 cells after 72 hrs by luciferase reporter gene assay; format: functional, organism-based, Hepacivirus hominis; conditions: Huh-7, 72 h
[10] = Cytotoxicity against African green monkey Vero E6 cells after 3 days by resazurin-based fluorescence analysis; format: cell-based; conditions: chlorocebus sabaeus
Hepatitis C virus [11] = test: Antiviral activity against Hepatitis C virus genotype 1b infected in human HuH7 assessed as clearance of replicon cells at 3.75 uM preincubated for 2 weeks followed by 3 week rebound phase by RT-PCR analysis; format: functional, organism-based; conditions: Hepacivirus hominis, Huh-7
Outline: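 Clearance-and-rebound test in Huh7-Luc genotype 1b replicon cells. Cells were incubated with inhibitor (3.75 μM alone) for 14 days, then held for a 3-week rebound phase without inhibitor. Replicon RNA was followed for clearance and rebound.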

Hepatitis C virus [12] = test: Antiviral activity against Hepatitis C virus harboring NS5B C316Y mutant infected in human HuH7 by luciferase reporter gene assay; format: functional, organism-based; conditions: Hepacivirus hominis; Huh-7
Homo sapiens [13] = test: Toxicity in HCV genotype 1-infected patient assessed as effect on appetite at 500 to 1000 mg, po bid for 5 days followed by morning dose on day 6; format: organism-based; conditions: in vivo, 120 h; outline: as §1
Homo sapiens [14] = test: Toxicity in human assessed as effect on vital signs at 300 to 1250 mg, po bid for 5 days followed by morning dose on day 6; format: organism-based; conditions: in vivo, 120 h
Outline: (§3)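 Healthy volunteers given oral b.i.d. doses of 300, 1000 or 1250 mg for 5 days plus a morning dose on day 6, in hydroxypropyl-β-cyclodextrin vehicle; adverse events, laboratory parameters, vital signs, food consumption, appetite, ECG and plasma 4-β-hydroxycholesterol (CYP3A4 induction marker) monitored.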

Hepatitis C virus [15] = test: Antiviral activity against Hepatitis C virus harboring […] D168V mutant infected in human HuH7 by luciferase reporter gene assay; format: functional, organism-based; conditions: Hepacivirus hominis; Huh-7
Homo sapiens [16] = test: Toxicity in human assessed as effect on appetite at 300 to 1250 mg, po bid for 5 days followed by morning dose on day 6; format: organism-based; conditions: in vivo, 120 h; outline: as §3
Hepatitis C virus [17] = test: Antiviral activity against Hepatitis C virus genotype 1a infected in human HuH7 by transient replicon assay; format: functional, organism-based, Hepacivirus hominis; conditions: subtype 1a, Huh-7; outline: as §2
Hepatitis C virus [18] = test: Antiviral activity against Hepatitis C virus genotype 2b infected in human HuH7 by transient replicon assay; format: functional, organism-based, Hepacivirus hominis; conditions: Huh-7; outline: as §2
[19] = Selectivity ratio of EC50 for Hepatitis C virus genotype 2b to EC50 for wild-type Hepatitis C virus Con 1b; format: functional
Outline: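 Transient replicon assay using chimeric replicons carrying NS5B from genotype 2a or 2b patient isolates. EC50 was compared with that against the genotype 1b replicon.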

Homo sapiens [20] = test: Toxicity in HCV genotype 1-infected patient assessed as effect on food consumption at 500 to 1000 mg, po bid for 5 days followed by morning dose on day 6; format: organism-based; conditions: in vivo, 120 h; outline: as §1
[21] = Binding affinity to Hepatitis C virus genotype 6a NS5B by surface plasmon resonance analysis; design: species or system Hepatitis C virus subtype 6a
Outline: (§4)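 Surface plasmon resonance binding to NS5B polymerase of the stated genotype; association and dissociation rate constants measured, from which Kd and residence half-life were derived; median Kd reported.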

[22] = Binding affinity to Hepatitis C virus genotype 5a NS5B by surface plasmon resonance analysis; design: species or system Hepatitis C virus subtype 5a; outline: as §4
Homo sapiens [23] = test: Toxicity in human assessed as grade-3 adverse events at 300 to 1250 mg, po bid for 5 days followed by morning dose on day 6; format: organism-based; conditions: in vivo, 120 h
Outline: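 Oral b.i.d. dosing for 5 days plus a single morning dose on day 6, in a hydroxypropyl-β-cyclodextrin vehicle. Healthy volunteers received 300, 1000 or 1250 mg; HCV genotype 1-infected patients received 500 or 1000 mg. Monitoring covered adverse events graded by severity, laboratory parameters, vital signs, food consumption, appetite and ECG.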

Rattus norvegicus = test: Toxicity in rat assessed as decrease in body weight at 1000 mg/kg/day after 5 days; format: organism-based; conditions: in vivo, 120 h
Homo sapiens [24] = test: Toxicity in human assessed as effect on ECG profile at 300 to 1250 mg, po bid for 5 days followed by morning dose on day 6; format: organism-based; conditions: in vivo, 120 h; outline: as §3
[25] = Drug uptake in Sprague-Dawley rat liver at 10 mg/kg, po after 7 hrs; format: ADME, organism-based; design: dose 10 mg/kg, route oral; conditions: read-out: Drug uptake
Hepatitis C virus [26] = test: Antiviral activity against Hepatitis C virus genotype 6a infected in human HuH7 by transient replicon assay; format: functional, organism-based, Hepacivirus hominis; conditions: Huh-7; outline: as §2
Hepatitis C virus [27] = test: Antiviral activity against Hepatitis C virus genotype 1b infected in human assessed as log10 reduction in HCV RNA level at 1000 mg, po bid for 5 days followed by morning dose on day 6 relative to control; format: functional, Hepacivirus hominis
Outline: (§5)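 Oral b.i.d. dosing of HCV genotype 1-infected patients at 500 mg or 1000 mg for 5 days, plus a morning dose on day 6, in hydroxypropyl-β-cyclodextrin vehicle. Read-out was the median maximum decrease in plasma HCV RNA from baseline (log10), using patients with HCV RNA data available up to Day 6.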

Hepatitis C virus [28] = test: Antiviral activity against Hepatitis C virus harboring […] R155K mutant infected in human HuH7 by luciferase reporter gene assay; format: functional, organism-based; conditions: Hepacivirus hominis; Huh-7
Hepatitis C virus [29] = test: Antiviral activity against Hepatitis C virus harboring NS5B S282T mutant infected in human HuH7 by luciferase reporter gene assay; format: functional, organism-based; conditions: Hepacivirus hominis; Huh-7
Hepatitis C virus [30] = test: Antiviral activity against Hepatitis C virus genotype 1b infected in human assessed as log10 reduction in HCV RNA level at 500 mg, po bid for 5 days followed by morning dose on day 6 relative to control; format: functional, Hepacivirus hominis; outline: as §5
[31] = Binding affinity to Hepatitis C virus genotype 4a NS5B by surface plasmon resonance analysis; design: species or system Hepatitis C virus subtype 4a; outline: as §4

In the case of `COc1ccc2c(c1)C=C1Cn3c-2c(C2CCCCC2)c2ccc(cc23)C(=O)NS(=O)(=O)N(C)CCOCCN(C)C1=O` [TMC-647055], the Activity (Hepatitis C virus [1]) was “Active”, the Activity (Homo sapiens [2]) was “Non-toxic” and the Activity (Hepatitis C virus [3]) was “Active”. The pEC50 (Hepatitis C virus [4]) was 7.06, the “fold change (FC)” value (Hepatitis C virus [5]) was 3 and the “fold change (FC)” value (Hepatitis C virus [6]) was 9. It also gave a pEC50 (Hepatitis C virus [7]) of 4.90, a pEC50 (Hepatitis C virus [8]) of 7.29 and a pEC50 (Hepatitis C virus [9]) of 7.11. For the same compound, the CC50 at 72 h [10] was over 50000 nM, the Activity (Hepatitis C virus [11]) was “inactive” and the Activity (Hepatitis C virus [12]) was “Active”. For the same compound, the Activity (Homo sapiens [13]) was “Non-toxic”, the Activity (Homo sapiens [14]) was “Non-toxic” and the Activity (Hepatitis C virus [15]) was “Active”. The Activity (Homo sapiens [16]) was “Non-toxic”, the pEC50 (Hepatitis C virus [17]) was 7.32 and the pEC50 (Hepatitis C virus [18]) was under 4.55. For the same compound, the “Ratio EC50” value [19] was over 200, the Activity (Homo sapiens [20]) was “Non-toxic” and the pKd [21] was 7.52. For the same compound, the pKd [22] was 7.68, the Activity (Homo sapiens [23]) was “Non-toxic” and the Activity (Rattus norvegicus) was “Toxic”. For the same compound, the Activity (Homo sapiens [24]) was “Non-toxic”, the concentration at 7 h [25] was 7800 ng/g and the pEC50 (Hepatitis C virus [26]) was 6.95. For the same compound, the FC (Hepatitis C virus [27]) was 3.4, the Activity (Hepatitis C virus [28]) was “Active” and the Activity (Hepatitis C virus [29]) was “Active”. For the same compound, the FC (Hepatitis C virus [30]) was 3.3 and the pKd [31] was 8.70.
